Hits are enriched below; roughly 2.3% of the tested compounds scored in any of these assays.
T cell modulator: modulators of CD8 T cell-vesicle binding, primary screen, mouse 2C CD8+ T cells, flow cytometry | 2C CD8+ T cell-vesicle binding; stronger effect = lower value | response (vesicle binding), % at 7 µM | 330,000 compounds, 0.068% hits;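 active = response, share of CD8 T cells binding vesicles, and their 90th percentile fluorescence all below set limits, cut at about 80% in these data, passing the limit was not always enough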;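 note: values below 100% mean blocked vesicle binding to the CD8+ T cells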
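incubation = binding step 1.5 h, 37 °C, antibody labelling 20 min, ice | test system = 2C mouse CD8+ T cells | read-out basis = percent CD8+ FL2 mean versus row control | controls = Peptide-free naked vesicles (low) and QL9 vesicles with 0.7% DMSO vehicle (high) | detection = flow cytometry of vesicle-bound cells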
Pemphigus Ab inh: inhibitors of pemphigus antibody binding to DSG3, primary screen, biochemical, bead-based, flow cytometry, scFv-GFP | Desmoglein-3 (Homo sapiens), P32926 | DSG3-coupled beads, scFv-anti-DSG3-GFP binding; stronger effect = lower value | binding (percent of control), % at 10 µM | 310,000 compounds, 0.48% hits | AID 588358, 2011;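 active = binding more than 3 SD below its plate's average and above zero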
Mcl1-Noxa inh: Mcl-1/Noxa binding inhibitors, primary screen, biochemical, TR-FRET, 1536-well; Induced myeloid leukemia cell differentiation protein Mcl-1 (Homo sapiens), Q07820; TR-FRET Mcl-1/Noxa peptide binding, 2 h; inhibition, % at 21.7 µM; 220,000 compounds, 1.5% hits; AID 1022, 2008;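 active = compounds that cut the protein-peptide binding signal by more than 50% relative to plate controls in a single-dose test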;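 note: His-tagged Mcl-1 with rhodamine Noxa BH3 peptide and terbium anti-His antibody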
Target sequence (Q07820 whole entry, looked up): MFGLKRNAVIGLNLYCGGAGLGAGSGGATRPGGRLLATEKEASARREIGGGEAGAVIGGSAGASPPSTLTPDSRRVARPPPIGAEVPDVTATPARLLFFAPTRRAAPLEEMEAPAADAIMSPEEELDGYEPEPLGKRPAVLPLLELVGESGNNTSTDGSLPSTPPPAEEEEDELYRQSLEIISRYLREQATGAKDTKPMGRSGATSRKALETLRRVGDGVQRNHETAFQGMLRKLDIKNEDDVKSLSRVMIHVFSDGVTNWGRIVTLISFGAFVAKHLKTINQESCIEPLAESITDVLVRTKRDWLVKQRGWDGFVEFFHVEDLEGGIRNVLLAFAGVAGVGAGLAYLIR
Mcl-1 Bim block: inhibitors of Bim peptide binding to Mcl-1, primary screen, biochemical, bead-based flow cytometry, multiplex; Induced myeloid leukemia cell differentiation protein Mcl-1 (Homo sapiens), Q07820; Bim peptide-Mcl-1 binding; inhibition, % at 10 µM; 190,000 compounds, 0.1% hits; AID 1009, 2008; in the data active = inhibition above about 40%
MCL1-BIM inh: inhibitors of MCL1 binding to BIM-BH3, primary screen, biochemical, fluorescence polarization | Induced myeloid leukemia cell differentiation protein Mcl-1 (Homo sapiens), Q07820 | GST-MCL1 / FITC-Bim-BH3 fluorescence polarization | inhibition, % at 10.9 µM | 320,000 compounds, 0.68% hits;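 active = inhibition above the mean inhibition of all tested compounds plus 3 SD, set per campaign, cut at about 40% in these data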;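 note: higher means more loss of mP so more displacement of Bim peptide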
Mcl1-Bid inh: Mcl-1/Bid binding inhibitors, primary screen, biochemical, TR-FRET, 1536-well | TR-FRET Mcl-1/Bid-Dy647 peptide binding | inhibition, % at 21.7 µM | 220,000 compounds, 0.97% hits | AID 1021, 2008;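 active = compounds that cut the binding signal by more than half at the single screening dose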;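 note: His-tagged Mcl-1 with europium anti-His antibody binding Bid BH3 peptide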
Each line names hits and unclear results; the compound was inactive in the other large screens.

COCc1ccc(C(=O)Nc2cccc(S(=O)(=O)N(C)c3ccccc3)c2)cc1	Pemphigus Ab inh 27.6 (no result: Mcl1-Noxa inh, Mcl-1 Bim block, MCL1-BIM inh, Mcl1-Bid inh)
O=C(CCC1CCCN(C(=O)CCC(F)(F)F)C1)NCc1ccc(F)c(F)c1 (centres undefined)	Mcl1-Noxa inh 52.6
COc1ccccc1NC(=O)NCc1nc(-c2ccc(C(F)(F)F)cc2)no1	Pemphigus Ab inh 74.1 (no result: Mcl-1 Bim block)
CC1OC(CC(=O)O)CC2=C1C(=O)c1c(O)cccc1C2=O (centres undefined)	none (no result: T cell modulator, Mcl1-Noxa inh, Mcl-1 Bim block, MCL1-BIM inh, Mcl1-Bid inh)
CC(C)(C)NCCOCCOc1ccccc1-c1ccccc1	Mcl1-Bid inh 56.0
Cc1ccc(S(=O)(=O)CCc2nnc(NC(=O)C3CCCCC3)s2)cc1	none (no result: Mcl-1 Bim block)
Cc1nc(NC(=O)c2ccco2)sc1-c1csc(Nc2ccc(Cl)cc2Cl)n1	Mcl1-Noxa inh 100, Mcl1-Bid inh 87
O=C(c1cc(-c2cccc(Cl)c2)nc2ccccc12)N1CCCC1	none (no result: Mcl1-Noxa inh, Mcl-1 Bim block, Mcl1-Bid inh)
COC(=O)c1cc(N=Nc2sc(N)nc2C)cc(C(=O)OC)c1	Mcl1-Noxa inh 53 (no result: Mcl-1 Bim block)
COC(=O)c1ccc(NC(=O)c2ccccc2N(C)S(=O)(=O)c2ccccc2)cc1	Mcl1-Bid inh 98.1
COc1cc(/C=C/C(=O)O)ccc1O	none (no result: Mcl1-Noxa inh, Mcl-1 Bim block, Mcl1-Bid inh)
C/C(=N\NC(=O)c1cccc(N/N=C(\C)c2cc(O)ccc2O)c1)c1cc(O)ccc1O	Mcl1-Noxa inh 100
COc1ccc(C(=O)N(Cc2ccco2)Cc2cccs2)c(O)c1	none (no result: Pemphigus Ab inh)
COc1cc(/C=N/NC(=O)c2ccc(CSc3nc4ccccc4[nH]3)cc2)ccc1O	Mcl1-Noxa inh 62
COc1ccc(OCC(=O)Nc2cccc(S(=O)(=O)N(C)c3ccccc3)c2)c([N+](=O)[O-])c1	none (no result: Pemphigus Ab inh, Mcl1-Noxa inh, Mcl-1 Bim block, Mcl1-Bid inh)
CN(C)CCOc1ccc(C(C)(C)c2ccccc2)cc1	Mcl1-Bid inh 64.9
COc1cccc(C(=O)N2CCN(C(=O)C3CC3)CC2)c1	none (no result: T cell modulator, Mcl1-Noxa inh, Mcl-1 Bim block, MCL1-BIM inh, Mcl1-Bid inh)
COc1cc(/C=N/Nc2ccc(C(=O)O)cc2)ccc1O	Mcl1-Noxa inh 63.4
CN(C)c1ccc(C(=O)OCC(=O)N2CCOCC2)cc1	none
CCCCCCC1(C)NC(=O)N(C(C)C(=O)Nc2ccc(N3CCOCC3)cc2)C1=O (centres undefined)	none (no result: Mcl1-Noxa inh, Mcl-1 Bim block, Mcl1-Bid inh)
CN(CC(=O)Nc1cccc(F)c1)C(=O)CSc1nc2ccccc2s1	none (no result: Mcl1-Noxa inh, Mcl-1 Bim block, Mcl1-Bid inh)
CC(=O)Nc1ccc(OCCOc2ccc(/C=C3/C(=N)N4C=CSC4=NC3=O)cc2)cc1	none
O=C(c1ccccc1F)N1CCc2ccccc21	T cell modulator 0.0 (no result: Pemphigus Ab inh, Mcl1-Noxa inh, Mcl-1 Bim block, Mcl1-Bid inh)
CC(=O)Nc1nnc(CCS(=O)(=O)c2ccc(C)c(C)c2)s1	Pemphigus Ab inh 6.1
COc1ccc(-c2csc(Nc3ccc(S(=O)(=O)Nc4cc(C)on4)cc3)n2)cc1C	Mcl1-Noxa inh 51
CCN1CCN(c2ccc(S(=O)(=O)N3CCCCC3)cc2NC(=O)c2cccc(C)c2[N+](=O)[O-])CC1	T cell modulator 49 (no result: Mcl1-Noxa inh, Mcl-1 Bim block, Mcl1-Bid inh)
CC1(C)Cc2c(c(-c3ccco3)nc3sc4c(NCCCO)ncnc4c23)CO1	none (no result: Mcl-1 Bim block)
C=CCn1c(C)cc(C(=O)Cn2ncc(Cl)c(Cl)c2=O)c1C	Mcl1-Noxa inh 86.3
c1ccc(-c2ccccc2OCCCN2CCCC2)cc1	Pemphigus Ab inh 71.6
Cc1ccc(NC(=O)CSc2nc3ccccc3c(=O)n2CCCN2CCCCC2)cc1Cl	Mcl-1 Bim block 41.0
COc1ccc(-c2ccc(-c3noc(-c4ccccc4F)n3)c(OC)n2)cc1	Mcl1-Bid inh 55.6 (no result: T cell modulator, Mcl1-Noxa inh, MCL1-BIM inh)
CC1(C)Cc2c(c(-c3ccco3)nc3sc4c(NCC5CCCO5)ncnc4c23)CO1 (centres undefined)	Mcl1-Noxa inh 50.6
COc1ccc(C(CC(=O)NCc2ccco2)c2ccc(F)cc2)cc1 (centres undefined)	Pemphigus Ab inh 31
Cc1ccsc1C(=O)OCC(=O)N1CCOCC1	Mcl1-Bid inh 67
OCCN(Cc1cccnc1)Cc1ccccn1	none (no result: T cell modulator, Mcl1-Noxa inh, Mcl-1 Bim block, MCL1-BIM inh, Mcl1-Bid inh)
O=C(OCC(=O)N1CCc2ccccc21)c1ccccc1F	none (no result: Mcl1-Noxa inh, Mcl-1 Bim block, Mcl1-Bid inh)
CN(C)CCCOc1ccc(C(C)(C)c2ccccc2)cc1	none (no result: Pemphigus Ab inh)
NC(=O)COC(=O)c1c2c(nc3ccccc13)CCC2	Mcl1-Noxa inh 57.3
